Reference: paper PMC6129214 (Nature medicine, 2018)

How the values were obtained:
[1] = system: platelet aggregation; experiment: Direct incubation of inhibitor with mouse PRP, platelet aggregometry; format: cell-based, mice; conditions: 20 µM, with or without ADP
[2] = system: carotid artery thrombus formation; experiment: FeCl3-induced carotid artery injury thrombosis model; format: in vivo, mice; conditions: DMB 1.3% v/v; 0.06% IMC or 0.006% FMC in diet
[3] = system: platelet aggregation; experiment: Mouse ex vivo platelet aggregometry in PRP; conditions: ADP 1 μM, choline-supplemented mice
Outline: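 Mice on a choline-supplemented (1% w/w) or control diet, with or without test compound in the diet (0.006% or 0.06% w/w, 2 weeks), are anaesthetized with ketamine 100 mg/kg and xylazine 10 mg/kg. Blood is drawn and PRP aggregation to 1 μM ADP is recorded as % of maximum amplitude per mouse. Plasma TMAO is also measured.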

[4] = system: plasma TMAO; experiment: Plasma TMAO levels; format: in vivo; conditions: mice on a choline-supplemented diet, data not shown

Row | Structure (SMILES) | effect of direct incubation on platelet aggregometry responses, mouse PRP [1] | effect on choline diet-induced rise in TMAO and in vivo rate of clot formation [2] | effect on choline diet-enhanced ADP-dependent platelet aggregation in PRP [3] | effect on plasma TMAO levels in vivo [4]
1 | CC(C)(C)CCO [DMB, 3,3-dimethyl-1-butanol] | no effects | attenuated | significantly reduced | –
2 | Oc1ccc(/C=C/c2cc(O)cc(O)c2)cc1 [Resveratrol] | – | – | – | showed no effect
